Source: ChEMBL document CHEMBL4689842, “EUbOPEN Chemogenomics Library wave 1” (2021)

System: U2OS
Experiment: Multiplex assay against U2OS
Type: toxicity, cell-based
Settings: human
Method in brief: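 Per cents of healthy-nucleus cells form the tubulin, mitochondrial-mass and membrane-permeability phenotype values. Live cells were stained at seeding with Hoechst33342, BioTracker Green Microtubule Cytoskeleton Dye, MitoTracker Red and Annexin V Alexa Fluor 680. After compound addition they were imaged on a CQ1 microscope at 37°C and 5% CO2, and CellPathfinder machine-learning gating split them into Hoechst high-intensity objects or normal cells, normal cells into healthy, pyknosed or fragmented nuclei, and pyknosed cells into mitotic or apoptotic.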

[1] = 12 h, 1 µM, compound concentration 1 uM, replicate 1
[2] = 12 h, 1 µM, compound concentration 1 uM, replicate 2
[3] = 12 h, 10 µM, compound concentration 10 uM, replicate 1
[4] = 12 h, 10 µM, compound concentration 10 uM, replicate 2
[5] = 24 h, 1 µM, compound concentration 1 uM, replicate 1
[6] = 24 h, 1 µM, compound concentration 1 uM, replicate 2
[7] = 24 h, 10 µM, compound concentration 10 uM, replicate 1
[8] = 24 h, 10 µM, compound concentration 10 uM, replicate 2
[9] = 48 h, 1 µM, compound concentration 1 uM, replicate 1
[10] = 48 h, 1 µM, compound concentration 1 uM, replicate 2
[11] = 48 h, 10 µM, compound concentration 10 uM, replicate 1
[12] = 48 h, 10 µM, compound concentration 10 uM, replicate 2

Compound: CCc1ccc(OCc2ccccc2C(=O)Nc2ccc3nc(C)cc(N)c3c2)cc1.Cl
- Population Apoptotic (%) [1]: 80%
- Population Fragmented Nuclei (%) [1]: 25%
- Population Healthy Nuclei (%) [1]: 34%
- Population Hoechst High Intensity Objects (%) [1]: 10%
- Population Membrane Permeable-Phenotype (%) [1]: 27%
- Population Mitochondria Different-Phenotype (%) [1]: 95%
- Population Mitotic Cells (%) [1]: 19%
- Population Normal (%) [1]: 89%
- Population Pyknosed Nuclei (%) [1]: 40%
- Population Tubulin-Different-Phenotype (%) [1]: 87%
- Total Cell Count [1]: 191
- Population Apoptotic (%) [2]: 71%
- Population Fragmented Nuclei (%) [2]: 33%
- Population Healthy Nuclei (%) [2]: 33%
- Population Hoechst High Intensity Objects (%) [2]: 16%
- Population Membrane Permeable-Phenotype (%) [2]: 28%
- Population Mitochondria Different-Phenotype (%) [2]: 92%
- Population Mitotic Cells (%) [2]: 28%
- Population Normal (%) [2]: 84%
- Population Pyknosed Nuclei (%) [2]: 33%
- Population Tubulin-Different-Phenotype (%) [2]: 85%
- Total Cell Count [2]: 68
- Population Apoptotic (%) [3]: 78%
- Population Fragmented Nuclei (%) [3]: 9%
- Population Healthy Nuclei (%) [3]: 22%
- Population Hoechst High Intensity Objects (%) [3]: 7%
- Population Membrane Permeable-Phenotype (%) [3]: 75%
- Population Mitotic Cells (%) [3]: 21%
- Population Normal (%) [3]: 92%
- Population Pyknosed Nuclei (%) [3]: 68%
- Population Tubulin-Different-Phenotype (%) [3]: 97%
- Total Cell Count [3]: 129
- Population Apoptotic (%) [4]: 76%
- Population Fragmented Nuclei (%) [4]: 8%
- Population Healthy Nuclei (%) [4]: 14%
- Population Hoechst High Intensity Objects (%) [4]: 12%
- Population Membrane Permeable-Phenotype (%) [4]: 100%
- Population Mitochondria Different-Phenotype (%) [4]: 100%
- Population Mitotic Cells (%) [4]: 23%
- Population Normal (%) [4]: 87%
- Population Pyknosed Nuclei (%) [4]: 77%
- Population Tubulin-Different-Phenotype (%) [4]: 100%
- Total Cell Count [4]: 50
- Population Apoptotic (%) [5]: 90%
- Population Fragmented Nuclei (%) [5]: 44%
- Population Healthy Nuclei (%) [5]: 16%
- Population Hoechst High Intensity Objects (%) [5]: 11%
- Population Membrane Permeable-Phenotype (%) [5]: 57%
- Population Mitochondria Different-Phenotype (%) [5]: 94%
- Population Mitotic Cells (%) [5]: 9%
- Population Normal (%) [5]: 88%
- Population Pyknosed Nuclei (%) [5]: 38%
- Population Tubulin-Different-Phenotype (%) [5]: 73%
- Total Cell Count [5]: 234
- Population Apoptotic (%) [6]: 83%
- Population Fragmented Nuclei (%) [6]: 25%
- Population Healthy Nuclei (%) [6]: 28%
- Population Hoechst High Intensity Objects (%) [6]: 17%
- Population Membrane Permeable-Phenotype (%) [6]: 27%
- Population Mitochondria Different-Phenotype (%) [6]: 90%
- Population Mitotic Cells (%) [6]: 16%
- Population Normal (%) [6]: 82%
- Population Pyknosed Nuclei (%) [6]: 46%
- Population Tubulin-Different-Phenotype (%) [6]: 63%
- Total Cell Count [6]: 92
- Population Apoptotic (%) [7]: 79%
- Population Fragmented Nuclei (%) [7]: 7%
- Population Healthy Nuclei (%) [7]: 13%
- Population Hoechst High Intensity Objects (%) [7]: 12%
- Population Membrane Permeable-Phenotype (%) [7]: 54%
- Population Mitochondria Different-Phenotype (%) [7]: 100%
- Population Mitotic Cells (%) [7]: 20%
- Population Normal (%) [7]: 87%
- Population Pyknosed Nuclei (%) [7]: 78%
- Population Tubulin-Different-Phenotype (%) [7]: 95%
- Total Cell Count [7]: 127
- Population Apoptotic (%) [8]: 70%
- Population Fragmented Nuclei (%) [8]: 15%
- Population Healthy Nuclei (%) [8]: 38%
- Population Hoechst High Intensity Objects (%) [8]: 31%
- Population Membrane Permeable-Phenotype (%) [8]: 47%
- Population Mitochondria Different-Phenotype (%) [8]: 94%
- Population Mitotic Cells (%) [8]: 30%
- Population Normal (%) [8]: 68%
- Population Pyknosed Nuclei (%) [8]: 45%
- Population Tubulin-Different-Phenotype (%) [8]: 94%
- Total Cell Count [8]: 47
- Population Apoptotic (%) [9]: 96%
- Population Fragmented Nuclei (%) [9]: 46%
- Population Healthy Nuclei (%) [9]: 3%
- Population Hoechst High Intensity Objects (%) [9]: 15%
- Population Membrane Permeable-Phenotype (%) [9]: 75%
- Population Mitochondria Different-Phenotype (%) [9]: 100%
- Population Mitotic Cells (%) [9]: 3%
- Population Normal (%) [9]: 84%
- Population Pyknosed Nuclei (%) [9]: 50%
- Population Tubulin-Different-Phenotype (%) [9]: 75%
- Total Cell Count [9]: 377
- Population Apoptotic (%) [10]: 100%
- Population Fragmented Nuclei (%) [10]: 29%
- Population Healthy Nuclei (%) [10]: 37%
- Population Hoechst High Intensity Objects (%) [10]: 28%
- Population Membrane Permeable-Phenotype (%) [10]: 71%
- Population Mitochondria Different-Phenotype (%) [10]: 92%
- Population Mitotic Cells (%) [10]: 0%
- Population Normal (%) [10]: 71%
- Population Pyknosed Nuclei (%) [10]: 32%
- Population Tubulin-Different-Phenotype (%) [10]: 78%
- Total Cell Count [10]: 140
- Population Apoptotic (%) [11]: 84%
- Population Fragmented Nuclei (%) [11]: 9%
- Population Healthy Nuclei (%) [11]: 12%
- Population Hoechst High Intensity Objects (%) [11]: 11%
- Population Membrane Permeable-Phenotype (%) [11]: 40%
- Population Mitochondria Different-Phenotype (%) [11]: 95%
- Population Mitotic Cells (%) [11]: 16%
- Population Normal (%) [11]: 88%
- Population Pyknosed Nuclei (%) [11]: 77%
- Population Tubulin-Different-Phenotype (%) [11]: 90%
- Total Cell Count [11]: 130
- Population Apoptotic (%) [12]: 100%
- Population Fragmented Nuclei (%) [12]: 47%
- Population Healthy Nuclei (%) [12]: 43%
- Population Hoechst High Intensity Objects (%) [12]: 63%
- Population Membrane Permeable-Phenotype (%) [12]: 60%
- Population Mitochondria Different-Phenotype (%) [12]: 90%
- Population Mitotic Cells (%) [12]: 0%
- Population Normal (%) [12]: 36%
- Population Pyknosed Nuclei (%) [12]: 8%
- Total Cell Count [12]: 52
